Unmarked numbers belong to inactive results. Inconclusive results are not listed. Active and inactive are the calls of the source.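 How the source made its calls, unless noted: active means growth inhibition above 25% in both replicates, a cutoff set 3 SD above the mean; inconclusive means above 25% in only one replicate; inactive means the rest.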

Experimental findings from PubChem BioAssay are described below.

Assay [1] is described as follows: OD615 S. cerevisiae growth inhibition, permissive medium, pilot counter-assay, permissive growth control for S. cerevisiae lifespan shortening project (AID 705). As to conditions: OD615, 24 h, at 10 µM, stronger effect = higher value. A digest of the protocol:
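System: Engineered DeaD yeast | Buffer or medium: SC raffinose/galactose permissive medium | Incubation: Cells pre-grown 4 h, then 24 h compound exposure, 30 °C humidified | Measured by: Absorbance (optical density) at 615 nm | Read-out: Reduction in yeast growth (OD615)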

Assay [2] can be described thus: viability gain of MRP-1-high H69AR cells under doxorubicin, pilot screen, MRP-1 activator project, CellTiter-Glo, duplicate (AID 807;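 active means viability increase at or above a cutoff of the median across tested compounds plus 3 SD, cut at about 8.5% in these data, passing the limit was not always enough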;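 further: compound pretreatment 18-22 h then 72 h combined with doxorubicin; 0% = doxorubicin alone and 100% = vehicle without doxorubicin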). To be noted: H69AR viability with doxorubicin, CellTiter-Glo luminescence; at 10 µM; stronger effect = higher value.
Assay [3] in a line: growth suppression of beta-catenin knockout HCT116, pilot screen, human colon tumor cells (AID 823;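 active means cell viability at or below a set limit in both duplicate runs, the limit being the all-compound median minus 4 SD, cut at about 23% in these data, passing the limit was not always enough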;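 further: 0% = wells killed by 20 µM Hyamine and 100% = untreated DMSO cell wells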). As to conditions: CellTiter-Glo, 60 h, at 10 µM, stronger effect = lower value. A general note: In ATP-based viability assays light output follows the ATP content of the culture.
Assay [4] is described as follows: growth suppression of PTEN-deleted HCT116, pilot screen, cell-based, HCT116 clonal line, CellTiter-Glo (AID 824;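 active means viability at or below 27.92% in each of two runs, the all-compound median minus 4 SD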;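 further: 0% = 20 µM Hyamine control and 100% = vehicle cell control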). To be noted: 60 h, at 10 µM, stronger effect = lower value.
Assay [5] is described as follows: inhibitors of the yeast RAM network, pilot screen, dse1pr::URA3 reporter, 5-FOA selection (AID 869;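 active means inhibition over a set limit, the all-compound mean plus 3 SD, in both replicate runs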;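 further: 0% = DMSO wells with no growth and 100% = 10 µM 1-NA-PP1 with full growth; RAM network block rescues cells from 5-FOA so hits raise OD615 growth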). As to conditions: S. cerevisiae dse1pr::URA3 5-FOA growth, OD615, 2 d; at 10 µM; stronger effect = higher value; strain carries analog-sensitive mutant Cbk1 kinase.
The nature of assay [6]: Restrictive medium S. cerevisiae growth inhibition, OD615, pilot screen of yeast lifespan reduction project, restrictive growth control (AID 706;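 active means growth inhibition above a set limit, 3 SD over mean compound inhibition, in both replicates, cut at about 43% in these data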;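 further: modified DeaD lifespan yeast strain shifted to restrictive glucose medium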). As to conditions: OD615, 48 h, at 10 µM, stronger effect = higher value. In a few lines:
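Material: modified S. cerevisiae; Medium: glucose-based CSMM-D restrictive medium; Compound dosing: one concentration, 10 µM final, 0.25% DMSO; Incubation: 48 h compound exposure at 30 °C; Measured by: OD615.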

In general, viability refers to a read-out of living cells in per cent, often relative to untreated cells. By inhibition is commonly meant the relative decrease from the control value, in per cent. Take `N#CC1=C2SCN(c3ccccc3)CN2C(=O)CC1c1ccccc1Cl` (stereo unspecified): in assay [1], the growth inhibition is 6.17%. Also, the viability increase in assay [2] was -5.58%. The viability in assay [3] was 97.2%; in assay [4], 82.5%. For the same compound, the inhibition in assay [5] is 2.58%.
`Cc1ccc(-c2nc(C(=O)NC3CCCCCC3)no2)cc1`: the growth inhibition in assay [1] was -6.78%; in assay [6], 5.45%. Further, in assay [2], the viability increase was 4.07%. Moreover, the viability in assay [3] was 103%; in assay [4], 104%. Moreover, in assay [5], the inhibition is -0.1%.
In the case of `CCOC(=O)c1ccc(NC(=O)c2ccc(C)c(S(=O)(=O)N3CCOCC3)c2)cc1`, the figures for the growth inhibition in assay [1] and in assay [6] were -7.03% and -5.64%, respectively. The viability increase in assay [2] is -3.41%. Besides, the viability in assay [3] is 12.8% (active). The inhibition in assay [5] was 0.87%.
With `COc1cc(C2CC(=O)c3c([nH]c(C(=O)OCCOC(C)C)c3C)C2)cc(OC)c1OC` (stereo unspecified), the growth inhibition in assay [1] was -15.2%; in assay [6], -28.2%. In assay [2], the viability increase is -2.78%. The viability in assay [4] was 42.7%. In addition, in assay [5], the inhibition is 1.85%.
For `CCOC(=O)CSc1nc2c(c(=O)n(C)c(=O)n2C)n1Cc1ccccc1F`, the growth inhibition is -8.61% in assay [1] and 2.55% in assay [6]. The viability increase in assay [2] was 0.38%. The figures for the viability in assay [3] and in assay [4] were 95.9% and 93.6%, respectively. The inhibition in assay [5] was 2%.
Take `O=C1c2ccccc2C(Nc2ccc(S(=O)(=O)N3CCOCC3)cc2)N1c1cccnc1` (stereo unspecified): the figures for the growth inhibition in assay [1] and in assay [6] were -3.45% and -1.27%, respectively. Besides, the viability increase in assay [2] was -0.92%. Further, the values for the viability in assay [3] and in assay [4] were 102% and 97%, respectively. For the same compound, the inhibition in assay [5] is -0.33%.
On to `COc1ccc(N(CC(=O)NCCSc2ccccn2)S(C)(=O)=O)cc1Cl`, for which the growth inhibition is -5.09% in assay [1] and -6.72% in assay [6]. Besides, the viability increase in assay [2] is -3.81%. Also, the viability in assay [4] is 97.3%. In addition, the inhibition in assay [5] is 1.44%.
For the compound `Cc1cccc(N2CCN(C(=O)c3cc4c(=O)n(C)c5ccccc5c4n3C)CC2C)c1` (stereo unspecified), the results for the growth inhibition in assay [1] and in assay [6] were -3.86% and 3.15%, respectively. The viability increase in assay [2] is -4.81%. Also, in assay [5], the inhibition is 1.81%.
On to `N#CCSc1n[nH]c2nc3c(c(=O)n12)C1(CCCC1)Cc1ccccc1-3`, for which the growth inhibition in assay [1] was -1.95%; in assay [6], 28%. The viability increase in assay [2] is 4.21%. For the same compound, the viability in assay [3] is 102%. The inhibition in assay [5] was 2.08%.
Regarding `O=C(O)CC1C(=O)NCCN1C/C=C/c1ccccc1` (stereo unspecified), the growth inhibition in assay [1] is -17.1%; in assay [6], -16.1%. Besides, the viability increase in assay [2] was -2.39%. The viability in assay [3] was 105%; in assay [4], 93.1%. In assay [5], the inhibition is 3.62%.
For `COc1cc2[nH]c(=O)n(Cc3ccc(C(=O)NCC4CCCO4)cc3)c(=O)c2cc1OC` (stereo unspecified), the results for the growth inhibition in assay [1] and in assay [6] were -14.9% and -17.9%, respectively. Also, the viability increase in assay [2] was -3.55%. Moreover, the viability in assay [3] is 90.2%. Further, in assay [5], the inhibition is 3.56%.
Take `CCCCn1c(Oc2ccc(C(=O)OC)cc2)nc2c1c(=O)n(C)c(=O)n2C`: the growth inhibition in assay [1] is -10.3%; in assay [6] it was -3.88%. Besides, the viability increase in assay [2] is -2.52%. In addition, the viability in assay [3] and in assay [4] was 84.1% in each case. The inhibition in assay [5] was 0.085%.
With `CCC1(C)Cc2ccccc2-c2nc3n(c(=O)c21)CCCCC3` (stereo unspecified), the values for the growth inhibition in assay [1] and in assay [6] were -8.71% and -14.2%, respectively. Further, in assay [2], the viability increase is -1.36%. Besides, the viability in assay [3] was 88.1%. Also, the inhibition in assay [5] was 4.02%.
Take `COC(=O)CNc1c(-c2ccccn2)nc2ccc(Br)cn12`: the growth inhibition in assay [1] was -20.4%; in assay [6], 10.8%. Besides, the viability increase in assay [2] is -2.57%. Besides, the viability in assay [3] was 89.2%. The inhibition in assay [5] is 0.175%.
As to `COC(=O)c1c(-c2ccc(F)cc2)csc1NC(=O)c1ccco1`, the growth inhibition in assay [1] was -27.6%; in assay [6], 0.595%. The viability increase in assay [2] is 1.29%. Further, the viability in assay [3] was 78.5%. Further, the inhibition in assay [5] is 1.12%.
On to `CCNC(=O)CCn1nc(-c2ccc(Cl)cc2)c2ccccc2c1=O`, for which the growth inhibition in assay [1] is -10.9%; in assay [6], -10.1%. The viability increase in assay [2] is -5.74%. In addition, in assay [3], the viability was 49.5%. In assay [5], the inhibition is 0.575%.
As to `CCOC(=O)C1CCN(C(=O)Nc2ccc(Cl)cc2)CC1`, the growth inhibition is -17.2% in assay [1] and -13.1% in assay [6]. Also, the viability increase in assay [2] is 1.32%. Moreover, the viability is 96.7% in assay [3] and 102% in assay [4]. The inhibition in assay [5] is -0.18%.
Consider `Cc1noc(/C=C/N(C)C)c1S(=O)(=O)N1CCCC(C(=O)NCc2ccc(F)cc2)C1` (stereo unspecified), for which the growth inhibition in assay [1] was -4.61%; in assay [6] it was -8.86%. Further, the values for the viability in assay [3] and in assay [4] were 90.1% and 85.8%, respectively.
For `CCn1c(C(C)NC(=O)c2cccc(C)c2)nc2ccccc21` (stereo unspecified), the growth inhibition in assay [1] was -8.83%; in assay [6], 5.38%. Besides, the viability increase in assay [2] is -2.68%. Further, the values for the viability in assay [3] and in assay [4] were 102% and 95.6%, respectively. In assay [5], the inhibition was 2.54%.
As for `C=C(C)Cn1c(SCC(=O)O)nnc1-c1ccc(C(C)(C)C)cc1`, the growth inhibition in assay [1] was -15.7%; in assay [6] it was -4.97%. For the same compound, the viability increase in assay [2] was 0.28%. In addition, in assay [4], the viability was 101%. The inhibition in assay [5] is 1%.
As for `COc1ccc2cc(CCNC(=O)c3ccc(Br)o3)c(=O)[nH]c2c1`, the results for the growth inhibition in assay [1] and in assay [6] were -10.1% and -17%, respectively. Moreover, in assay [2], the viability increase is -2.65%. Moreover, the viability was 95.9% in assay [3] and 90.3% in assay [4]. For the same compound, the inhibition in assay [5] is 1.84%.
`COc1ccc(C(=O)/C=C/Nc2cc(C)on2)cc1`: the growth inhibition in assay [1] and in assay [6] was -11.9% each time. For the same compound, in assay [2], the viability increase was -0.71%. The viability in assay [4] was 97%.
As for `Cc1ccc(-c2nc3cnccn3c2Nc2ccc3c(c2)OCCO3)o1`, the growth inhibition is -11.4% in assay [1] and -5.81% in assay [6]. In assay [2], the viability increase is -5.2%. The viability in assay [3] is 92.4%. In assay [5], the inhibition was 1.19%.
`Cc1c(/C=N/n2cnnc2)c2ccccc2n1CCOc1ccc(Cl)cc1`: the growth inhibition is 3.74% in assay [1] and 17.6% in assay [6]. Besides, the viability increase in assay [2] was -4.25%. In addition, the viability in assay [4] is 90%. The inhibition in assay [5] is 4.12%.
Turning to `Brc1ccc(-c2nnc3ccc(N4CCN(c5ccccc5)CC4)nn23)cc1`, the growth inhibition was 7.94% in assay [1] and -10.7% in assay [6]. Also, the viability increase in assay [2] is -5.11%. For the same compound, the viability was 82.8% in assay [3] and 75.5% in assay [4]. Also, the inhibition in assay [5] is 2.52%.
For the compound `CSc1nc(NCCOCCO)c2sc3nc(-c4ccco4)c4c(c3c2n1)CCC4`, the growth inhibition is -7.22% in assay [1] and 0.84% in assay [6]. Also, the viability increase in assay [2] was -4.7%. Also, the viability in assay [3] was 81.3%. Also, the inhibition in assay [5] was 1.51%.
Turning to `O=C(CCCCn1c(=O)[nH]c2ccsc2c1=O)NCC1CCCO1` (stereo unspecified), the growth inhibition in assay [1] is 2.62%; in assay [6] it was -0.86%. The viability increase in assay [2] is -3.45%. The viability in assay [3] was 97.1%. Also, in assay [5], the inhibition is 1.61%.
